Source: PubChem
Shown are actives, neighbours in structure and some others; about 2.2% of the full set was active somewhere.
DNA FID counter-1: compounds displacing fluorescent DNA intercalator, primary screen, artefact control for HCV NS3 helicase inhibitor project, biochemical, FID fluorescence. DNA fluorescent intercalator displacement. inhibition, % at 7.9 µM. 0.17% of 290,000 active. AID 1845, 2009;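 also: 0% = vehicle and 100% = reference compound; higher means more ethidium bromide displaced from hairpin DNA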
DAGLB inhibitor: DAGLB lipase inhibitors, primary screen, biochemical, fluorescence, HTS; HEK293T DAGLB membrane lysate, EnzChek fluorogenic substrate; inhibition, % at 5.17 µM; 0.059% of 340,000 active; AID 504411, 2011; in the data active = inhibition above about 34%;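 also: 0% = enzyme with vehicle and 100% = wells lacking enzyme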
HCV core dimer: inhibitors of HCV core protein dimerization, primary screen, biochemical, TR-FRET, high-throughput. TR-FRET GST/Flag-core106 dimerization, 1536-well. inhibition, % at 5 µM. 0.33% of 300,000 active. AID 1899, 2009;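 active = inhibition above the mean of all tested compounds plus 3 SD, set per screening campaign, cut at about 45% in these data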
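System – GST-tagged and Flag-tagged HCV core protein residues 1-106 · Repeats – one well for each compound · Technique – TR-FRET 671 and 617 nm emission · Doses – one concentration, 5 µM, in 0.5% DMSO · Times – 4 h, 22.5 °C incubation · Also added – Eu donor and XL665 acceptor anti-tag antibodies · Measure – percent inhibition of core106 dimerization signal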
GRK2 aptamer HTS: compounds blocking aptamer binding on GRK2 – biochemical, human GRK2, bead flow cytometry, HTS, primary screen. inhibition of aptamer binding, % at 10 µM. FAM-aptamer displacement from GRK2. AID 488847, 2010. 0.59% of 330,000 active;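 active = inhibition of aptamer binding above 40%, roughly 3 SD of noise, on plates passing a quality check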;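 also: median bead fluorescence of bound FAM aptamer so fluorescent compounds give negative values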
HCV NS3 hel inh: inhibitors of HCV NS3 helicase, primary screen, biochemical, Cy5 molecular beacon fluorescence. Hepatitis C virus NS3 helicase. 0.56% of 290,000 active. inhibition, % at 10.9 µM. NS3 helicase DNA unwinding. AID 1800, 2009;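 active = inhibition above the mean of all tested compounds plus 3 SD, set per campaign, cut at about 35% in these data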;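 also: 0% = DMSO wells and 100% = thioflavine S control wells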
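Material: hepatitis C virus NS3 helicase domain fragment enzyme; measured by: Cy5 fluorescence, 0 and 60 min reads; control set: DMSO and thioflavine S; incubation: 60 min unwinding reaction at 25 °C after ATP addition; read-out basis: % inhibition from 60/0 min fluorescence ratio, DMSO 0%, thioflavine S 100%; repeats: singlicate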
GPR7 antag: GPR7 receptor antagonists, primary screen, cell-based, fluorescence, single concentration; Neuropeptides B/W receptor type 1 (Homo sapiens), P48145; GPR7-expressing cells, fluorescence antagonist assay; inhibition, % at 4.4 µM; 1.1% of 290,000 active; AID 1861, 2009; in the data active = inhibition above about 16%, passing the limit was not always enough;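 also: cells stimulated with the agonist NPW; 0% = agonist with vehicle and 100% = vehicle without agonist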
Target sequence (P48145 whole entry, looked up): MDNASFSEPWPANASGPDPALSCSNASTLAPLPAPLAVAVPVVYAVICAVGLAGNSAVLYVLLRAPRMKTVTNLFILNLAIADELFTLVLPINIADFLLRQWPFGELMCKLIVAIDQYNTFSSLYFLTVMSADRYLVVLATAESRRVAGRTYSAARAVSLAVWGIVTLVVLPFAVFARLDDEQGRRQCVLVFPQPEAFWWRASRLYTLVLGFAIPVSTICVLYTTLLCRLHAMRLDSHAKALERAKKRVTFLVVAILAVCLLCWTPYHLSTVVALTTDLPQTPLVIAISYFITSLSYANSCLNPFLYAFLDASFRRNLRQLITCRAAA
NS3 hel confirm: HCV NS3 helicase inhibitors, retest, confirmation, biochemical, Cy5 molecular beacon fluorescence, triplicate; 31% of 1,600 active; inhibition, % at 10.9 µM; AID 1943, 2009; shares compounds with HCV NS3 hel inh; NS3 helicase DNA unwinding;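 active = inhibition above the mean of all tested compounds plus 3 SD, cutoff set per campaign, cut at about 36% in these data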
DNA FID counter-2: compounds displacing fluorescent DNA intercalator, artefact control for HCV NS3 helicase inhibitor project, biochemical, FID fluorescence, triplicate | DNA fluorescent intercalator displacement | 4% of 1,600 active | shares compounds with HCV NS3 hel inh | inhibition, % at 7.9 µM | AID 1945, 2009;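 also: 0% = vehicle and 100% = reference compound; higher means more displacement of ethidium bromide from the DNA hairpin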
The depositor's hits bear a star; / = no result given. Rule as the data show it, unless noted: active = inhibition above about 37%; inactive = the rest.

SMILES | DNA FID counter-1 | DAGLB inhibitor | HCV core dimer | GRK2 aptamer HTS | HCV NS3 hel inh | GPR7 antag | NS3 hel confirm | DNA FID counter-2
S=C(NCc1ccccc1)NCc1cccc(Cl)c1 | -12 | -4 | / | 1 | -6 | -10 | / | /
COc1cccc(Cn2cc(C)cc(NC(=O)NCc3ccccc3)c2=O)c1 | -29 | 2 | 3 | 6 | 40* | 10 | -3 | -15
Cc1cccc(NC(=O)/C=C/c2cccs2)n1 | -4 | 2 | -5 | 1 | 67* | -2 | -13 | 16
Cc1cc(Br)ccc1NC(=O)CN1C(=O)C2CC=CCC2C1=O (stereo unspecified) | / | -2 | / | 0 | / | / | / | /
CCOC(=O)c1cnc2c(ccc3ccccc32)c1NCCN(C)C | 46* | -10 | 3 | 0 | 36* | -3 | 7 | 75*
CCOc1ccc(-n2nc3cc(C)c(N)cc3n2)cc1 | -8 | 1 | 23 | 0 | 63* | 1 | -9 | 0
S=c1[nH]nc(COc2ccc(Cl)cc2)n1Cc1ccco1 | -20 | 2 | -1 | 15 | 36* | 5 | 3 | -24
Cc1cc(Cl)ccc1NC(=S)NCCc1ccc(S(N)(=O)=O)cc1 | / | 1 | -4 | 3 | / | / | / | /
COC(=O)c1ccc(N2NC(=O)/C(=C/c3cc(OC)c(O)c(OC)c3)C2=O)cc1 | 4 | 6 | -2 | 10 | 61* | -12 | 17 | 13
CC1=NN(C(N)=S)C(=O)C1N=Nc1ccc(C)c(Br)c1 (stereo unspecified) | -20 | 12 | -15 | 1 | 40* | -5 | -19 | 13
CCOC(=O)C1(C(=O)OCC)C(C(=O)c2ccccc2)C1c1ccccc1 (stereo unspecified) | / | -8 | / | / | / | / | / | /
CCOC(=O)C1=C(O)/C(=C\c2ccc(CNC(=O)C(=O)Nc3ccccc3)o2)N=C1C | -11 | 7 | 14 | 2 | 40* | -3 | 31 | -8
COc1ccc(CC(=O)Nc2cccc(-c3nnc(-c4ccccc4)o3)c2)cc1OC | -10 | -1 | / | / | 8 | -17 | / | /
O=C(O)c1cscc1-c1cccc2ccccc12 | / | 0 | / | / | / | / | / | /
Cc1c(OCC(=O)OC(C)(C)C)ccc2c3c(c(=O)oc12)CCC3 | -10 | -9 | 7 | 0 | 4 | 11 | / | /
O=C(NCc1ccco1)C(=O)NCC1OCCN1S(=O)(=O)c1cc(F)ccc1F (stereo unspecified) | -9 | -1 | 2 | 1 | 49* | -1 | -7 | 11
Oc1ccc(/C=N/Nc2cc(N3CCCC3)nc(N3CCCC3)n2)cc1O | -19 | 5 | 21 | 4 | 56* | -4 | 8 | 23
C#CCSC1=C(C#N)C(c2cccs2)C(C(=O)OCC)=C(C)N1 (stereo unspecified) | -19 | -4 | 31 | 0 | 46* | 0 | -6 | -6
O=C(CCc1nc2ccccc2c(=O)[nH]1)N1CCCc2ccccc21 | / | 4 | 9 | 0 | / | / | / | /
Nc1c(O)ccc2c1C(=O)c1ccccc1C2=O | 18 | / | -155 | 1 | 43* | -6 | 11 | 27
COc1ccc(NC(=O)c2ccc(NC3=NC4CS(=O)(=O)CC4S3)cc2)cc1 (stereo unspecified) | -5 | 0 | -1 | 2 | 47* | -7 | -4 | 11
